Here are results for 45 compounds from ChEMBL document CHEMBL4387700, “A novel, potent, and orally bioavailable thiazole HCV NS5A inhibitor for the treatment of hepatitis C virus” (Eur J Med Chem, 2019).

As usually defined, the CC50 is the concentration at which the toxic effect on the cells reaches its halfway point.

Bounds are passed on as bounds.

This series in a line: Cytotoxicity against human HuH7 cells assessed as reduction in cell viability by MTS assay. The format is cell-based, Huh-7. The gist of the method:
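Viability of Huh-7 cells was read by MTS assay.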
On the technique in general: Tetrazolium assays rely on reduction of a dye to a coloured formazan, in cell work by metabolically active cells.
With `O=C(N[C@H](C(=O)N1CCC[C@H]1c1ncc(-c2ccc(-c3ccc(-c4cnc([C@@H]5CCCN5C(=O)[C@H](NC(=O)c5ccccc5)c5ccccc5)s4)cc3)cc2)s1)c1ccccc1)c1ccccc1`, the CC50 is above 50 µM. As for `O=C(N[C@@H](C(=O)N1CCC[C@H]1c1ncc(-c2ccc(-c3ccc(-c4cnc([C@@H]5CCCN5C(=O)[C@H](NC(=O)C5CCCC5)c5ccccc5)s4)cc3)cc2)s1)c1ccccc1)C1CCCC1`, the cytotoxic concentration (CC50) was above 50 µM. In the case of `CCN(CC)CCC(=O)N[C@H](C(=O)N1CCC[C@H]1c1ncc(-c2ccc(-c3ccc(-c4cnc([C@@H]5CCCN5C(=O)[C@H](NC(=O)CCN(CC)CC)c5ccccc5)s4)cc3)cc2)s1)c1ccccc1`, the 50% cytotoxic concentration (CC50) is above 50 µM. `CCCC[C@H](NC(=O)OC)C(=O)N1CCC[C@H]1c1ncc(-c2ccc(-c3ccc(-c4cnc([C@@H]5CCCN5C(=O)[C@H](CCCC)NC(=O)OC)s4)cc3)cc2)s1`: the CC50 was above 50 µM. Turning to `COC(=O)N[C@H](C(=O)N1CCC[C@H]1c1ncc(-c2ccc(-c3ccc(-c4cnc([C@@H]5CCCN5C(=O)[C@@H](NC(=O)OC)C(C)(C)C)s4)cc3)cc2)s1)C(C)(C)C`, the CC50 was above 50 µM. For the compound `O=C(CCn1cccc1)N[C@@H](C(=O)N1CCC[C@H]1c1ncc(-c2ccc(-c3ccc(-c4cnc([C@@H]5CCCN5C(=O)[C@H](NC(=O)CCn5cccc5)c5ccccc5)s4)cc3)cc2)s1)c1ccccc1`, the CC50 was above 50 µM.

Regarding `COC(=O)N[C@@H](C)C(=O)N1CCC[C@H]1c1ncc(-c2ccc(-c3ccc(-c4cnc([C@@H]5CCCN5C(=O)[C@H](C)NC(=O)OC)s4)cc3)cc2)s1`, the half-maximal cytotoxic concentration (CC50) was above 50 µM. With `O=C(CCn1cccc1)N[C@H](C(=O)N1CCC[C@H]1c1ncc(-c2ccc(-c3ccc(-c4cnc([C@@H]5CCCN5C(=O)[C@H](NC(=O)CCn5cccc5)c5ccccc5)s4)cc3)cc2)s1)c1ccccc1`, the CC50 is above 50 µM. For the compound `CC[C@@H](NC(=O)C1CC1)C(=O)N1CCC[C@H]1c1ncc(-c2ccc(-c3ccc(-c4cnc([C@@H]5CCCN5C(=O)[C@@H](CC)NC(=O)C5CC5)s4)cc3)cc2)s1`, the CC50 is above 50 µM. With `O=C(N[C@H](C(=O)N1CCC[C@H]1c1ncc(-c2ccc(-c3ccc(-c4cnc([C@@H]5CCCN5C(=O)[C@H](NC(=O)c5ccco5)c5ccccc5)s4)cc3)cc2)s1)c1ccccc1)c1ccco1`, the CC50 was above 50 µM. As for `O=C(N[C@@H](C(=O)N1CCC[C@H]1c1ncc(-c2ccc(-c3ccc(-c4cnc([C@@H]5CCCN5C(=O)[C@H](NC(=O)c5cccs5)c5ccccc5)s4)cc3)cc2)s1)c1ccccc1)c1cccs1`, the CC50 was above 50 µM. `CN(C)CCC(=O)N[C@@H](C(=O)N1CCC[C@H]1c1ncc(-c2ccc(-c3ccc(-c4cnc([C@@H]5CCCN5C(=O)[C@H](NC(=O)CCN(C)C)c5ccccc5)s4)cc3)cc2)s1)c1ccccc1`: the 50% cytotoxic concentration (CC50) is above 50 µM. For `O=C(N[C@H](C(=O)N1CCC[C@H]1c1ncc(-c2ccc(-c3ccc(-c4cnc([C@@H]5CCCN5C(=O)[C@H](NC(=O)N5CCOCC5)c5ccccc5)s4)cc3)cc2)s1)c1ccccc1)N1CCOCC1`, the half-maximal cytotoxic concentration (CC50) was above 50 µM.

In the case of `O=C(CCN1CCCC1)N[C@@H](C(=O)N1CCC[C@H]1c1ncc(-c2ccc(-c3ccc(-c4cnc([C@@H]5CCCN5C(=O)[C@H](NC(=O)CCN5CCCC5)c5ccccc5)s4)cc3)cc2)s1)c1ccccc1`, the CC50 is above 50 µM. For the compound `O=C(N[C@@H](C(=O)N1CCC[C@H]1c1ncc(-c2ccc(-c3ccc(-c4cnc([C@@H]5CCCN5C(=O)[C@H](NC(=O)N5CCOCC5)c5ccccc5)s4)cc3)cc2)s1)c1ccccc1)N1CCOCC1`, the half-maximal cytotoxic concentration (CC50) is above 50 µM. With `O=C(N[C@H](C(=O)N1CCC[C@H]1c1ncc(-c2ccc(-c3ccc(-c4cnc([C@@H]5CCCN5C(=O)[C@H](NC(=O)c5ccsc5)c5ccccc5)s4)cc3)cc2)s1)c1ccccc1)c1ccsc1`, the CC50 is above 50 µM. Consider `O=C(CCN1CCCCC1)N[C@H](C(=O)N1CCC[C@H]1c1ncc(-c2ccc(-c3ccc(-c4cnc([C@@H]5CCCN5C(=O)[C@H](NC(=O)CCN5CCCCC5)c5ccccc5)s4)cc3)cc2)s1)c1ccccc1`, for which the 50% cytotoxic concentration (CC50) was above 50 µM.

As to `COC(=O)N[C@H](C(=O)N1CCC[C@H]1c1ncc(-c2ccc(-c3ccc(-c4cnc([C@@H]5CCCN5C(=O)[C@@H](NC(=O)OC)c5ccccc5)s4)cc3)cc2)s1)c1ccccc1`, the CC50 is above 50 µM. Take `COC(=O)N[C@H](C(=O)N1CCC[C@H]1c1ncc(-c2ccc(-c3ccc(-c4cnc([C@@H]5CCCN5C(=O)[C@H](NC(=O)OC)c5ccccc5)s4)cc3)cc2)s1)c1ccccc1`: the CC50 is above 50 µM.

For the compound `CCOC(=O)N[C@H](C(=O)N1CCC[C@H]1c1ncc(-c2ccc(-c3ccc(-c4cnc([C@@H]5CCCN5C(=O)[C@@H](NC(=O)OCC)C(C)C)s4)cc3)cc2)s1)C(C)C`, the 50% cytotoxic concentration (CC50) is above 50 µM. On to `O=C(Cc1ccccc1)N[C@@H](C(=O)N1CCC[C@H]1c1ncc(-c2ccc(-c3ccc(-c4cnc([C@@H]5CCCN5C(=O)[C@H](NC(=O)Cc5ccccc5)c5ccccc5)s4)cc3)cc2)s1)c1ccccc1`, for which the CC50 is above 50 µM. Turning to `COC(=O)N[C@@H](CC(C)C)C(=O)N1CCC[C@H]1c1ncc(-c2ccc(-c3ccc(-c4cnc([C@@H]5CCCN5C(=O)[C@H](CC(C)C)NC(=O)OC)s4)cc3)cc2)s1`, the 50% cytotoxic concentration (CC50) is above 50 µM. Consider `CCCC(=O)N[C@@H](C(=O)N1CCC[C@H]1c1ncc(-c2ccc(-c3ccc(-c4cnc([C@@H]5CCCN5C(=O)[C@H](NC(=O)CCC)c5ccccc5)s4)cc3)cc2)s1)c1ccccc1`, for which the CC50 is above 50 µM. With `CC(=O)N[C@@H](C(=O)N1CCC[C@H]1c1ncc(-c2ccc(-c3ccc(-c4cnc([C@@H]5CCCN5C(=O)[C@H](NC(C)=O)c5ccccc5)s4)cc3)cc2)s1)c1ccccc1`, the CC50 is above 50 µM.

For the compound `O=C(N[C@@H](C(=O)N1CCC[C@H]1c1ncc(-c2ccc(-c3ccc(-c4cnc([C@@H]5CCCN5C(=O)[C@H](NC(=O)c5ccncc5)c5ccccc5)s4)cc3)cc2)s1)c1ccccc1)c1ccncc1`, the CC50 is above 50 µM. For `CC[C@H](NC(=O)OC)C(=O)N1CCC[C@H]1c1ncc(-c2ccc(-c3ccc(-c4cnc([C@@H]5CCCN5C(=O)[C@H](CC)NC(=O)OC)s4)cc3)cc2)s1`, the CC50 is above 50 µM. For `CCC[C@H](NC(=O)OC)C(=O)N1CCC[C@H]1c1ncc(-c2ccc(-c3ccc(-c4cnc([C@@H]5CCCN5C(=O)[C@H](CCC)NC(=O)OC)s4)cc3)cc2)s1`, the CC50 was above 50 µM. With `CN1CCN(CCC(=O)N[C@@H](C(=O)N2CCC[C@H]2c2ncc(-c3ccc(-c4ccc(-c5cnc([C@@H]6CCCN6C(=O)[C@H](NC(=O)CCN6CCN(C)CC6)c6ccccc6)s5)cc4)cc3)s2)c2ccccc2)CC1`, the 50% cytotoxic concentration (CC50) was above 50 µM. For the compound `CS(=O)(=O)N[C@@H](C(=O)N1CCC[C@H]1c1ncc(-c2ccc(-c3ccc(-c4cnc([C@@H]5CCCN5C(=O)[C@H](NS(C)(=O)=O)c5ccccc5)s4)cc3)cc2)s1)c1ccccc1`, the CC50 is above 50 µM. Take `CC(C)C(=O)N[C@H](C(=O)N1CCC[C@H]1c1ncc(-c2ccc(-c3ccc(-c4cnc([C@@H]5CCCN5C(=O)[C@H](NC(=O)C(C)C)c5ccccc5)s4)cc3)cc2)s1)c1ccccc1`: the 50% cytotoxic concentration (CC50) is above 50 µM. Turning to `CC(=O)N[C@H](C(=O)N1CCC[C@H]1c1ncc(-c2ccc(-c3ccc(-c4cnc([C@@H]5CCCN5C(=O)[C@H](NC(C)=O)c5ccccc5)s4)cc3)cc2)s1)c1ccccc1`, the CC50 was above 50 µM. For `O=C(N[C@@H](C(=O)N1CCC[C@H]1c1ncc(-c2ccc(-c3ccc(-c4cnc([C@@H]5CCCN5C(=O)[C@H](NC(=O)C5CCC5)c5ccccc5)s4)cc3)cc2)s1)c1ccccc1)C1CCC1`, the CC50 is above 50 µM. The value for `COC(=O)N[C@H](C(=O)N1CCC[C@H]1c1ncc(-c2ccc(-c3ccc(-c4cnc([C@@H]5CCCN5C(=O)[C@@H](NC(=O)OC)C(C)C)s4)cc3)cc2)s1)C(C)C` was above 50 µM; that for `CN1CCN(CCC(=O)N[C@H](C(=O)N2CCC[C@H]2c2ncc(-c3ccc(-c4ccc(-c5cnc([C@@H]6CCCN6C(=O)[C@H](NC(=O)CCN6CCN(C)CC6)c6ccccc6)s5)cc4)cc3)s2)c2ccccc2)CC1` was above 50 µM; that for `O=C(N[C@H](C(=O)N1CCC[C@H]1c1ncc(-c2ccc(-c3ccc(-c4cnc([C@@H]5CCCN5C(=O)[C@H](NC(=O)C5CCC5)c5ccccc5)s4)cc3)cc2)s1)c1ccccc1)C1CCC1` was above 50 µM. For the compound `O=C(Cc1ccccc1)N[C@H](C(=O)N1CCC[C@H]1c1ncc(-c2ccc(-c3ccc(-c4cnc([C@@H]5CCCN5C(=O)[C@H](NC(=O)Cc5ccccc5)c5ccccc5)s4)cc3)cc2)s1)c1ccccc1`, the CC50 was above 50 µM.

Turning to `O=C(N[C@@H](C(=O)N1CCC[C@H]1c1ncc(-c2ccc(-c3ccc(-c4cnc([C@@H]5CCCN5C(=O)[C@H](NC(=O)C5CCCCC5)c5ccccc5)s4)cc3)cc2)s1)c1ccccc1)C1CCCCC1`, the CC50 was above 50 µM. The value for `CC(C)C(=O)N[C@@H](C(=O)N1CCC[C@H]1c1ncc(-c2ccc(-c3ccc(-c4cnc([C@@H]5CCCN5C(=O)[C@H](NC(=O)C(C)C)c5ccccc5)s4)cc3)cc2)s1)c1ccccc1` was above 50 µM; that for `CN(C)CCC(=O)N[C@H](C(=O)N1CCC[C@H]1c1ncc(-c2ccc(-c3ccc(-c4cnc([C@@H]5CCCN5C(=O)[C@H](NC(=O)CCN(C)C)c5ccccc5)s4)cc3)cc2)s1)c1ccccc1` was above 50 µM. For `O=C(CCN1CCCC1)N[C@H](C(=O)N1CCC[C@H]1c1ncc(-c2ccc(-c3ccc(-c4cnc([C@@H]5CCCN5C(=O)[C@H](NC(=O)CCN5CCCC5)c5ccccc5)s4)cc3)cc2)s1)c1ccccc1`, the half-maximal cytotoxic concentration (CC50) was above 50 µM. For the compound `CC(C)(C)C(=O)N[C@@H](C(=O)N1CCC[C@H]1c1ncc(-c2ccc(-c3ccc(-c4cnc([C@@H]5CCCN5C(=O)[C@H](NC(=O)C(C)(C)C)c5ccccc5)s4)cc3)cc2)s1)c1ccccc1`, the 50% cytotoxic concentration (CC50) is above 50 µM. Consider `CCCCCC(=O)N[C@H](C(=O)N1CCC[C@H]1c1ncc(-c2ccc(-c3ccc(-c4cnc([C@@H]5CCCN5C(=O)[C@H](NC(=O)CCCCC)c5ccccc5)s4)cc3)cc2)s1)c1ccccc1`, for which the CC50 was above 50 µM. As for `O=C(N[C@@H](C(=O)N1CCC[C@H]1c1ncc(-c2ccc(-c3ccc(-c4cnc([C@@H]5CCCN5C(=O)[C@H](NC(=O)c5ccco5)c5ccccc5)s4)cc3)cc2)s1)c1ccccc1)c1ccco1`, the CC50 was above 50 µM.

As to `CCCC[C@@H](NC(=O)C1CC1)C(=O)N1CCC[C@H]1c1ncc(-c2ccc(-c3ccc(-c4cnc([C@@H]5CCCN5C(=O)[C@@H](CCCC)NC(=O)C5CC5)s4)cc3)cc2)s1`, the CC50 was above 50 µM. On to `O=C(N[C@H](C(=O)N1CCC[C@H]1c1ncc(-c2ccc(-c3ccc(-c4cnc([C@@H]5CCCN5C(=O)[C@H](NC(=O)c5ccccn5)c5ccccc5)s4)cc3)cc2)s1)c1ccccc1)c1ccccn1`, for which the CC50 is above 50 µM.
